Activity calls are given as the source filed them. The calls are words filed in the database; no cut-off is given here.
Key:
HepG2 = test: Cytotoxicity against human HepG2 cells assessed as reduction in cell viability after 72 hrs by CCK-8 assay; assay type: functional; conditions: HepG2, 72 h
In short: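 HepG2 or HEK-293T cells were seeded at 5000 per well and grown 24 h at 37 °C, 5% CO₂. Cells were then exposed to compound for 72 h; compound came from DMSO, diluted in medium to final DMSO <0.4%, with a DMSO-matched vehicle control. Viability was read by 10% CCK-8 for 1 h, absorbance 450 nm, in triplicate.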

Staphylococcus aureus [1] = test: Antibacterial activity against wild type Staphylococcus aureus Newman infected in BALB/c mouse assessed as decrease in bacterial load in mouse liver at 0.4 mg, ip bid administered 4.5 days […] bacterial infection measured after 90 hrs relative to control; assay type: functional
In short: (§1)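 Female BALB/c mice, 6-8 weeks old, infected retro-orbitally with 2.2 × 10⁷ CFU S. aureus Newman. Intraperitoneal dosing in 12 intervals: pre-treatment groups received a total of 50 or 200 mg/kg starting before infection; post-treatment groups received a total of 39 or 156 mg/kg starting 6 h after infection. Vehicle was ddH₂O. At 90 h post-infection, liver or kidney was homogenized in PBS/0.01% Triton X-100 and plated on TSA for CFU.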

Staphylococcus aureus [2] = test: Antibacterial activity against methicillin-resistant Staphylococcus aureus USA300 LAC assessed as decrease in bacterial survival at 1 uM after 24 hrs by H2O2 killing assay; assay type: functional, organism-based
Staphylococcus aureus [3] = test: Growth inhibition of methicillin-resistant Staphylococcus aureus USA300 LAC at 0.2 mM incubated for overnight; assay type: functional, organism-based
In short: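 Overnight cultures washed in PBS and diluted in TSB to OD600 ~1.0. Inoculated to a final OD600 of about 0.05 into TSB containing compound (0.2 or 0.05 mM, from a 20 mM DMSO stock) or DMSO growth control, overlaid with paraffin wax. OD600 read every 30 min during overnight incubation at 37 °C.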

Staphylococcus aureus [4] = test: Inhibition of pigmentation in methicillin/linezolid-resistant Staphylococcus aureus NRS271 after 48 hrs by spectrophotometric method; assay type: functional, organism-based; conditions: NRS271, 48 h
In short: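 Bacteria grown in 4 mL TSB for 48 h at 37 °C with compound serially diluted from DMSO, in duplicate; DMSO vehicle control and non-pigmented CrtN mutant as reference. Cells from 3 mL of culture washed twice with 0.01 M PBS and pigment extracted into methanol. Absorbance read at 450 nm; IC50 fitted from the concentration series.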

[5] = target: Voltage-gated inwardly rectifying potassium channel KCNH2 (Homo sapiens, UniProt Q12809); test: Inhibition of human ERG expressed in CHO cells at holding potential of -80 mV by whole cell Qpatch assay; assay type: cell-based
Sequence of Voltage-gated inwardly rectifying potassium channel KCNH2 (Q12809 whole entry): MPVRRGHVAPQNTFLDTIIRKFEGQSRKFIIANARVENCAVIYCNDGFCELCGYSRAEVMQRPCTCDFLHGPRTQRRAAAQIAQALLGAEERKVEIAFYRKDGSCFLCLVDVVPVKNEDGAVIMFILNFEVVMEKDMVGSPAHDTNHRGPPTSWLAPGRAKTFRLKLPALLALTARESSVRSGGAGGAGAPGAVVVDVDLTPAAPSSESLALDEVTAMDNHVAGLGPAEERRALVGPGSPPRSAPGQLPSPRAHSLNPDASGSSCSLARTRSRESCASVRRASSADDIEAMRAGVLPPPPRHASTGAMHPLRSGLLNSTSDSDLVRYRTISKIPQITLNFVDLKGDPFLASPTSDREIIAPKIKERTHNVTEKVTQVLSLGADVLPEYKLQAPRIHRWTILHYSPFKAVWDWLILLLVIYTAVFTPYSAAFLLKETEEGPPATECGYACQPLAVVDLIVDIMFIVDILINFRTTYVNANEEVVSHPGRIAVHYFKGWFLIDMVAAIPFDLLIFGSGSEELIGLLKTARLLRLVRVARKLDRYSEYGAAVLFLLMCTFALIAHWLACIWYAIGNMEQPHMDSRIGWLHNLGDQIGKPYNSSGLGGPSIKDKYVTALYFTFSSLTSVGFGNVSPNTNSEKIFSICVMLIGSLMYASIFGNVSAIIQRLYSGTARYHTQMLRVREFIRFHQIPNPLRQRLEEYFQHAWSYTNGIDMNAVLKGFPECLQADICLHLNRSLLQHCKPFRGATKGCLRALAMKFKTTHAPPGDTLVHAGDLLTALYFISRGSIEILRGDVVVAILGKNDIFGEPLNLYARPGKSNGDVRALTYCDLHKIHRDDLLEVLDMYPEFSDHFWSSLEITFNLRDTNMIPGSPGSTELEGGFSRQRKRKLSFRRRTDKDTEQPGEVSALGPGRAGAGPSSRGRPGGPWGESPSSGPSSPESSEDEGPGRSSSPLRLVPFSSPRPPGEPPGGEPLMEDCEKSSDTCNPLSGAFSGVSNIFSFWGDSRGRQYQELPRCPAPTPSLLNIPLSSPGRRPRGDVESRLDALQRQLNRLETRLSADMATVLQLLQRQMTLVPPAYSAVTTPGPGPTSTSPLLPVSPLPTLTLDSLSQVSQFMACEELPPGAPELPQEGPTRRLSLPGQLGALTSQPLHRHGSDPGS

Staphylococcus aureus [6] = test: Antibacterial activity against vancomycin-intermediate methicillin-resistant Staphylococcus aureus Mu50 infected in BALB/c mouse assessed as decrease in bacterial survival in mouse kidney at 0.1 to 0.4 mg, ip bid administered 4.5 days after 6 hrs bacterial infection measured after 90 hrs; assay type: functional, organism-based
In short: (§2)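 6–8-week-old female BALB/c mice (SPF) dosed intraperitoneally twice daily over 4.5 d at 0.1 or 0.4 mg/bid. Pre-treatment started before infection; post-treatment started 6 h after infection. Vancomycin and linezolid controls given as pre-treatment at 0.4 mg/bid. Retro-orbital inoculation: Mu50 1.1 × 10⁹ CFU, NRS271 1.8 × 10⁸ CFU. Kidneys and livers homogenised in PBS/0.01% Triton X-100 and plated on TSA for CFU.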

Staphylococcus aureus [7] = test: Antibacterial activity against vancomycin-intermediate methicillin-resistant Staphylococcus aureus Mu50 infected in BALB/c mouse assessed as decrease in bacterial survival in mouse liver at 0.1 to 0.4 mg, ip bid administered 4.5 days after 6 hrs bacterial infection measured after 90 hrs; assay type: functional, organism-based; in short: as §2
Staphylococcus aureus [8] = test: Antibacterial activity against wild type Staphylococcus aureus Newman infected in BALB/c mouse assessed as decrease in bacterial load in mouse liver at 0.1 mg, ip bid administered 4.5 days after 6 hrs bacterial infection measured after 90 hrs relative to control; assay type: functional; in short: as §1

For CN(C/C=C/C=C/c1ccc(C(F)(F)F)cc1F)Cc1ccc2c(c1)OCO2.Cl, the CC50 (HepG2) was 90.3 µM, the Activity (Staphylococcus aureus [1]) was 1.9 deltalog10CFU and the Activity (Staphylococcus aureus [2]) was “inactive”. The “growth inhibition (GI)” value (Staphylococcus aureus [3]) was “inactive”, the IC50 (Staphylococcus aureus [4]) was 0.0041 µM and the IC50 [5] was 14 µM. For the same molecule, the Activity (Staphylococcus aureus [6]) was “Active”, the Activity (Staphylococcus aureus [7]) was “Active” and the Activity (Staphylococcus aureus [8]) was 1.53 deltalog10CFU.

Reference: ChEMBL document CHEMBL4145474, “Discovery of novel piperonyl derivatives as diapophytoene desaturase inhibitors for the treatment of methicillin-, vancomycin- and linezolid-resistant Staphylococcus aureus infections” (Eur J Med Chem, 2018)
